Data: publication PMC10468838 (ACS Omega, 2023)
Converted amounts (≈) assume the structure as drawn. Where two headings read alike, the source gives them in different places.

Columns and labels:
[1] = tested on: MCF-7 breast cancer cells; assay: MTT assay, MCF-7 cells; assay type: cell-based; conditions: Homo sapiens, MCF7, 72 h, read-out: IC50 (μM) MCF-7
Method in brief: (§1)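 HT29, H1975, A549, MCF-7 and normal colon epithelial CCD841 cells were seeded at 5×10^5 cells/mL and grown 24 h. They were exposed to test compound at 0.5, 1.0, 2.0, 5.0 or 12.5 μM in DMEM for 24 h, then cultured a further 72 h. MTT (5 mg/mL solution) was added for 4 h at 37 °C and the formazan dissolved in DMSO. A490 was read. IC50 is given as mean ± s.d., n = 3.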

A549 lung cancer cells = assay: MTT assay, A549 cells; assay type: cell-based; conditions: Homo sapiens, A549, 72 h, read-out: IC50 (μM) A549
Method in brief: as §1

HT29 colon cancer cells = assay: MTT assay, HT29 cells; assay type: cell-based, human; conditions: for IC50: read-out: IC50 (μM) HT29
Method in brief: as §1

[2] = tested on: H1975 lung adenocarcinoma cells; assay: MTT assay, H1975 cells; assay type: cell-based; conditions: Homo sapiens, NCI-H1975, 72 h, read-out: IC50 (μM) H1975
Method in brief: as §1

[3] = tested on: human normal colon epithelial cells (CCD841); assay: MTT assay, normal CCD841 cells; assay type: cell-based
Method in brief: as §1

GPX4 in HT29 cells = assay: Western blot, GPX4; assay type: cell-based, human; conditions: 1.0 or 5.0 μM, compared with CO
Method in brief: (§2)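 HT29 cells were cultured for 4 h in medium containing test compound at 1.0 or 5.0 μM, with the parent reference at 5.0 μM. Lysis was in RIPA buffer with protease and phosphatase inhibitors, 30 min on ice. Protein was quantified by BCA, and equal amounts were run on SDS-PAGE and transferred to PVDF. Band levels were expressed relative to β-actin.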

[4] = tested on: malondialdehyde (MDA) in HT29 cells; assay: Lipid peroxidation; assay type: cell-based, human; conditions: compared with CO
Method in brief: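 HT29 cells were pretreated with or without ferrostatin-1 (1.0 μM) for 4 h. They were then exposed to test compound at 1.0 or 5.0 μM, with the parent reference at 5.0 μM. Lipid peroxidation was quantified as malondialdehyde with an MDA assay kit. Results are mean ± SD, n = 3.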

H2AX in HT29 cells = assay: Western blot, H2AX; assay type: cell-based, human; conditions: Western blotting
Method in brief: as §2

HT29 cells = assay: Apoptosis assay, annexin V-FITC/PI flow cytometry; assay type: cell-based, human
Method in brief: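 HT29 cells were seeded at 2×10^4 cells per well and left overnight. They were treated with test compound at 1.0 or 5.0 μM (parent reference 5.0 μM) for 24 h, then kept another 72 h. Cells were harvested, washed in PBS and stained with annexin V-FITC/PI. Early plus late apoptotic cells were counted by flow cytometry. Results are mean ± SD of three separate assays.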

[5] = Water solubility by UV method; assay type: physicochemical; conditions: thermodynamic from solid
Method in brief: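 For a UV calibration curve, absorbance was measured at five concentrations of each compound in methanol/water (1:1, v/v). Excess solid compound was left standing in water for 2 h, then filtered. Absorbance of the filtrate was read and converted to concentration using the curve, giving water solubility.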

[6] = tested on: HT29, H1975, A549 and MCF-7 cancer cells; assay: MTT assay, summary over the four cancer cell lines; assay type: cell-based, human; conditions: for IC50: Homo sapiens, read-out: IC50 against the four cancer cell lines
Method in brief: as §1

GSH level in HT29 cells = assay: GSH level assay; assay type: cell-based, human; conditions: 24 h, 1.0 or 5.0 μM, compared with CO
Method in brief: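 HT29 cells were exposed for 24 h to test compound at 1.0 or 5.0 μM, with the parent reference at 5.0 μM. Cells were harvested and counted. Glutathione was measured with a QuantiChrome glutathione assay kit. Results are mean ± SD, n = 3.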

ROS levels in HT29 cells = assay: Intracellular ROS detection with DCFH-DA probe; assay type: cell-based, human; conditions: 12 h, CO 5.0 μM, 8h 1.0 or 5.0 μM
Method in brief: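 HT29 cells (about 1×10^4 per well) were exposed to test compound at 1.0 or 5.0 μM for 12 h, with the parent reference at 5.0 μM. DCFH-DA (10 μM) was added for 30 min. DCF green fluorescence (λex 488 nm, λem 500–550 nm) was imaged by confocal microscopy. Results are mean ± SD of three separate assays.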

MMP of HT29 cells = assay: Mitochondrial membrane potential with JC-1 dye; assay type: cell-based, human; conditions: 8h 5 μM
logP by UV method = assay type: physicochemical
Bcl-2 in HT29 cells = assay: Western blot, Bcl-2; assay type: cell-based, human; conditions: 1.0 and 5.0 μM, Western blotting
[7] = tested on: cleaved-caspase 3 in HT29 cells; assay: Western blot, cleaved-caspase 3; assay type: cell-based, human; conditions: 1.0 and 5.0 μM, Western blotting
Method in brief: as §2

## O=C(NCCN1CCCC1)c1cc2c3ccccc3n3c(=O)ccc(n1)c23 [8e, 6-Oxo-N-(2-(pyrrolidin-1-yl)ethyl)-6H-indolo[3,2,1-de][1,5]naphthyridine-2-carboxamide]
[1]
  IC50: 4.5 ± 0.6 µM
A549 lung cancer cells
  IC50: 2.1 ± 0.3 µM

## CN1CCN(C2CCN(c3ccc(NC(=O)c4cc5c6ccccc6n6c(=O)ccc(n4)c56)cc3)CC2)CC1 [8l, N-(4-(4-(4-Methylpiperazin-1-yl)piperidin-1-yl)phenyl)-6-oxo-6H-indolo[3,2,1-de][1,5]naphthyridine-2-carboxamide]
HT29 colon cancer cells; Homo sapiens, HT-29, 72 h
  IC50: > 10 µM
[2]
  IC50: > 10 µM
[1]
  IC50: > 10 µM
A549 lung cancer cells
  IC50: > 10 µM

## CCN(CC)CCCC(C)NC(=O)c1cc2c3ccccc3n3c(=O)ccc(n1)c23 (stereo not drawn) [8k, N-(5-(Diethylamino)pentan-2-yl)-6-oxo-6H-indolo[3,2,1-de][1,5]naphthyridine-2-carboxamide]
HT29 colon cancer cells; Homo sapiens, HT-29, 72 h
  IC50: 4.3 ± 0.5 µM
[2]
  IC50: 5.5 ± 0.7 µM
[1]
  IC50: 3.8 ± 0.3 µM

## CN(C)CCCNC(=O)c1cc2c3ccccc3n3c(=O)ccc(n1)c23 [8c, N-(3-(Dimethylamino)propyl)-6-oxo-6H-indolo[3,2,1-de][1,5]naphthyridine-2-carboxamide]
HT29 colon cancer cells; Homo sapiens, HT-29, 72 h
  IC50: 4.1 ± 0.3 µM
[2]
  IC50: 7.7 ± 0.8 µM
[1]
  IC50: 4.6 ± 0.5 µM
A549 lung cancer cells
  IC50: 4.8 ± 0.4 µM

## CN1CCN(CCNC(=O)c2cc3c4ccccc4n4c(=O)ccc(n2)c34)CC1 [8h, N-(2-(4-Methylpiperazin-1-yl)ethyl)-6-oxo-6H-indolo[3,2,1-de][1,5] naphthyridine-2-carboxamide]
HT29 colon cancer cells; HT29 cells, vs CO
  fold lower IC50 than CO against HT29 cells: 8.6 fold
HT29 colon cancer cells; Homo sapiens, HT-29, 72 h
  IC50: 1 ± 0.1 µM
[3]; Homo sapiens, CCD-841, read-out: IC50 in normal cell line CCD841
  IC50: 17.1 ± 2.5 µM
[3]; IC50 CCD841 vs IC50 HT29
  fold less cytotoxicity in CCD841 than in HT29 cells: 17 fold
GPX4 in HT29 cells
  GPX4 expression: markedly reduced
[4]
  level of malondialdehyde (MDA), lipid peroxidation: increased the level of malondialdehyde
H2AX in HT29 cells; 1.0 μM
  increase of H2AX expression: 2.4 fold
H2AX in HT29 cells; 5.0 μM
  increase of H2AX expression: 3.2 fold
HT29 cells; 1.0 μM
  percentage of apoptotic cells (early + late): 31.55%
HT29 cells; 5.0 μM
  percentage of apoptotic cells (early + late): 45.14%
[5]
  solubility at 2 h: 70.5 ± 3.6 µg/mL (≈ 181 µM)
[6]
  IC50: 1 to 1.9 µM
[6]; vs CO, four cancer cell lines
  fold higher cytotoxicity than CO against the four cancer cells: 5–9 fold
GSH level in HT29 cells
  GSH level: markedly reduced
ROS levels in HT29 cells
  intracellular ROS level (DCFH-DA fluorescence): Intense green fluorescence
MMP of HT29 cells
  MMP (JC-1 red/green fluorescence): intracellular red fluorescence almost disappeared
logP by UV method
  logP: 1.19
Bcl-2 in HT29 cells
  Bcl-2 expression: reduced the expression of antiapoptotic Bcl-2 protein in a dose-dependent manner
[2]
  IC50: 1.9 ± 0.3 µM
[1]
  IC50: 1.7 ± 0.2 µM
A549 lung cancer cells
  IC50: 1.3 ± 0.1 µM
[7]
  cleaved-caspase 3 level: remarkably led to cleavage of caspase-3

## O=c1ccc2nccc3c4ccccc4n1c23 [CO, Canthin-6-one, reference compound]
HT29 colon cancer cells; Homo sapiens, HT-29, 72 h
  IC50: 8.6 ± 0.7 µM
H2AX in HT29 cells; 5.0 μM
  increase of H2AX expression: approximately 1.3 fold
HT29 cells; 5.0 μM
  percentage of apoptotic cells (early + late): 22.68%
[5]
  solubility at 2 h: 16.1 ± 1 µg/mL (≈ 73.1 µM)
[6]
  IC50: 7.6 to 10.7 µM
ROS levels in HT29 cells
  intracellular ROS level (DCFH-DA fluorescence): weak fluorescence signal
logP by UV method
  logP: 1.87
[2]
  IC50: 10.7 ± 1.2 µM
[1]
  IC50: 8.9 ± 0.9 µM
A549 lung cancer cells
  IC50: 7.6 ± 0.6 µM

## CCN(CC)CCNC(=O)c1cc2c3ccccc3n3c(=O)ccc(n1)c23 [8a, N-(2-(Diethylamino)ethyl)-6-oxo-6H-indolo[3,2,1-de][1,5]naphthyridine-2-carboxamide]
HT29 colon cancer cells; Homo sapiens, HT-29, 72 h
  IC50: 2.2 ± 0.3 µM
[1]
  IC50: 4.7 ± 0.4 µM
A549 lung cancer cells
  IC50: 3.8 ± 0.5 µM

## O=C(NCCN1CCCCC1)c1cc2c3ccccc3n3c(=O)ccc(n1)c23 [8f, 6-Oxo-N-(2-(piperidin-1-yl)ethyl)-6H-indolo[3,2,1-de][1,5]naphthyridine-2-carboxamide]
HT29 colon cancer cells; Homo sapiens, HT-29, 72 h
  IC50: 1.7 ± 0.3 µM
[5]
  solubility at 2 h: 41.3 ± 4.5 µg/mL (≈ 110 µM)
logP by UV method
  logP: 2.17
[2]
  IC50: 1.6 ± 0.1 µM
[1]
  IC50: 2.4 ± 0.2 µM
A549 lung cancer cells
  IC50: 2 ± 0.1 µM

## O=C(NCCNCCO)c1cc2c3ccccc3n3c(=O)ccc(n1)c23 [8d, N-(2-((2-Hydroxyethyl)amino)ethyl)-6-oxo-6H-indolo[3,2,1-de][1,5] naphthyridine-2-carboxamide]
HT29 colon cancer cells; Homo sapiens, HT-29, 72 h
  IC50: 2.6 ± 0.2 µM
A549 lung cancer cells
  IC50: 4.2 ± 0.3 µM

## COc1cccc2c1C(=O)c1c(O)c3c(c(O)c1C2=O)C[C@@](O)(C(=O)CO)C[C@@H]3O[C@H]1C[C@H](N)[C@H](O)[C@H](C)O1 [ADM, reference compound]
HT29 colon cancer cells; HT29 cells, MTT, incubated for 72 h, mean ± s.d., n = 3
  IC50: 2.6 ± 0.4 µM

## CN1CCC(NC(=O)c2cc3c4ccccc4n4c(=O)ccc(n2)c34)CC1 [8i, N-(1-Methylpiperidin-4-yl)-6-oxo-6H-indolo[3,2,1-de][1,5]naphthyridine-2-carboxamide]
HT29 colon cancer cells; Homo sapiens, HT-29, 72 h
  IC50: 2.3 ± 0.3 µM
[5]
  solubility at 2 h: 60.4 ± 5.4 µg/mL (≈ 168 µM)
logP by UV method
  logP: 1.38
[2]
  IC50: 3 ± 0.4 µM
[1]
  IC50: 4.6 ± 0.5 µM
A549 lung cancer cells
  IC50: 3.4 ± 0.3 µM

## NC1CCC(NC(=O)c2cc3c4ccccc4n4c(=O)ccc(n2)c34)CC1 (stereo not drawn) [8j, N-(4-Aminocyclohexyl)-6-oxo-6H-indolo[3,2,1-de][1,5]naphthyridine-2-carboxamide]
[1]
  IC50: 5.9 ± 0.5 µM
A549 lung cancer cells
  IC50: 3.5 ± 0.4 µM

## CN(C)CCNC(=O)c1cc2c3ccccc3n3c(=O)ccc(n1)c23 [8b, N-(2-(Dimethylamino)ethyl)-6-oxo-6H-indolo[3,2,1-de][1,5]naphthyridine-2-carboxamide]
HT29 colon cancer cells; Homo sapiens, HT-29, 72 h
  IC50: 2.9 ± 0.4 µM
[2]
  IC50: 7.5 ± 0.6 µM
[1]
  IC50: 3.8 ± 0.3 µM
A549 lung cancer cells
  IC50: 3.2 ± 0.2 µM
